# NF-kB expr up: compounds increasing NF-kB expression in human neuronal cells. fold change at 12.5 µM. NF-kB reporter expression; stronger effect = higher value. AID 1239. 1.6% of 190,000 active; in the data active means fold change above about 3.3
# C8 TRAIL sens: sensitizes caspase-8 expressing cells to TRAIL; inhibition (viability loss, TRAIL sensitization), % at 10 µM; 1% of 360,000 active; NB7+C8 cells + TRAIL, ATPlite viability luminescence;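 active means compounds causing at least 50% loss of cell viability in the single-dose screen, relative to plate controls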
# APP 5'UTR act: activates APP 5'UTR luciferase reporter; 1% of 190,000 active; AID 1276; SH-SY5Y APP 5'UTR luciferase reporter, luminescence; zero percent = DMSO vehicle wells; activation, % at 2 µM;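 active means activation above a set limit, based on mean plus 3 SD of controls, cut at about 140% in these data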
# PPC-1+TRAIL kill: PPC-1 cancer cell killing with TRAIL present; 0.41% of 220,000 active; cell killing (% activity), % at 4 µM or 5 µM; PPC-1 cells + TRAIL, ATPLite viability luminescence;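 active means cell killing above 50% in the first pass at 4 µM, then a duplicate retest at 5 µM averaging 50% or more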;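 further: plate controls were cells with TRAIL plus DMSO for no effect and medium-only wells lacking cells for full effect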
# FLuc stim CS: firefly luciferase counter-screen for stimulation assays; P08659; ATPlite luciferase biochemical, luminescence, 10 min; 0 = ATP-free wells, 1 = DMSO control; activation factor at 10 µM; 200,000 tested, under 10 active; AID 1027;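 active means luciferase activation factor, scaled between plate controls, of at least 2 with compound at 10 µM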
# Target sequence (P08659 whole entry, looked up): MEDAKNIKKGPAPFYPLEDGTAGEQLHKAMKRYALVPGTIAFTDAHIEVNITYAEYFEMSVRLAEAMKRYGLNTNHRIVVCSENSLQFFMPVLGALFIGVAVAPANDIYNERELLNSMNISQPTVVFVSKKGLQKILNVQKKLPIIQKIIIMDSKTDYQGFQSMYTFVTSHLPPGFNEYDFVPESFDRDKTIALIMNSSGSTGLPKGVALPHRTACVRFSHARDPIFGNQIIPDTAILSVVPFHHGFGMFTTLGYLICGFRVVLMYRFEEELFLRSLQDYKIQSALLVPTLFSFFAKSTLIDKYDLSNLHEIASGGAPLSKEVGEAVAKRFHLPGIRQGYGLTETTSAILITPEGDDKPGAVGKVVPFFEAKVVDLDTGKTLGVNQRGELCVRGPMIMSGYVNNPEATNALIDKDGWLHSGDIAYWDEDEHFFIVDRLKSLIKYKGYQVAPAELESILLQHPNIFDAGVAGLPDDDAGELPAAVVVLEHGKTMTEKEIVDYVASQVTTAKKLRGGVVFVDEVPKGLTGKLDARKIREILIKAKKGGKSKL
#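 Material: Luciferase/luciferin reagent mix; Doses: test compounds dosed from 2 mM stocks in 100% DMSO; Schedule: 10 min incubation after luciferase reagent addition, room temperature; Measured by: luminescence from luciferase reaction; Read-out: luminescence gain marking luciferase activators.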
# FLuc inhib CS: inhibits firefly luciferase, flagging false hits in luciferase inhibition screens | ATPLite firefly luciferase biochemical luminescence, 10 min | inhibition, % at 10 µM | 1.5% of 200,000 active | AID 1006;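 active means inhibition above about 50% when tested at 10 µM, limit read from the data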
# * marks the source's active call; other numbers are inactive results; x = not tested or not shown; ! = not active in a repeat. Hits are enriched below; roughly 2.2% of the tested compounds scored in any of these assays.
SMILES,NF-kB expr up,C8 TRAIL sens,APP 5'UTR act,PPC-1+TRAIL kill,FLuc stim CS,FLuc inhib CS
Cc1ccc(-n2[nH]c(C)c(/C=N/NC(=O)c3ccc(O)cc3O)c2=O)cc1,x,72.6*,x,x,x,x
CC1(C(=O)Nc2ccc3c(c2)OCCO3)CCN1C(=O)c1ccco1 (stereo not given),x,-5.0,x,x,x,x
Cc1ccc(OCc2nc(-c3ccccc3)no2)c(C)c1,5.15*,3.3,120.2,-0.6,0.8,16.3
COC(=O)c1c(NC(=O)c2nc3ccccc3s2)sc2c1CC(C)(C)NC2(C)C,1.02,86.3*,-4.8,19.1,1.1,-7.4
CC(=O)Nc1ccc(N=Nc2ccc(O)cc2)cc1,9.15*,49.9,80.8,6.3,0.5,46.0
Cn1c(=O)c(C(=O)CN2CCCCCC2)c(N)n(Cc2ccccc2)c1=O,0.93,-18.8,7.5,6.9,1,-2.5
CC1C/C(=N/Nc2nc3ccccc3[nH]2)CC(C)(C)C1 (stereo not given),0.85,0.9,53.0,37.5,0.9,5.3
NNc1nc(-c2ccccc2Cl)nc2ccccc12,x,-0.1,x,x,x,x
Cn1c(-c2nnn(-c3ccc(F)cc3)n2)cc2ccccc21,4.14*,x,159.4*,18.5,0.6,40.8
Cc1ccc(/C=N/Nc2cccc3cccnc23)c(O)c1,7.48*,37.8,93.4,-20.4,0.4,59.5*
Oc1cccc(-c2nc3ccccc3s2)c1,9.04*,48.5,116.1,-15.2,0.3,71.0*
Cc1cc(NC(=O)c2ccc(-c3ccccc3[N+](=O)[O-])o2)no1,x,16.3,x,x,x,x
COc1ccccc1C(=O)NNC(=O)c1ccccc1[N+](=O)[O-],1.21,-3.2,12.8,-4.4,1,-2.9
C#CCN1CCc2onc(-c3ccc(Br)cc3)c2C1=O,x,8.3,x,x,x,x
O=C(COC(=O)c1ccc(F)cc1F)Nc1ccc2c(c1)OCO2,x,-13.6,x,x,x,x
CN(C)S(=O)(=O)c1ccc2nc(NC(=O)c3cccs3)sc2c1,3.51*,47.3,128.7,49.1,0.4,63.6*
Cc1cc(C(=O)OC(C)C(=O)NC2CCCCC2C)c2ccccc2n1 (stereo not given),x,-3.8,x,x,x,x
Cc1cc(NC2CCCCC2)n2c(n1)nc1ccccc12,5.42*,1.5,8.1,4.4,1,-2.3
O=C(Nc1ccc2oc(-c3ccccc3)nc2c1)C1CCCO1 (stereo not given),3.65*,30.6,146.6*,17.1,0.5,50.1*
C=CCN(CC=C)c1cnn(-c2nc3ccccc3[nH]2)c(=O)c1Cl,2.76,66.2*,141.6*,15.8,0.5,51.4*
O=C(c1ccc(-c2nc3ccccc3s2)o1)N1CCN(c2ccccc2O)CC1,x,21.9,x,x,x,x
Cc1nnc(SCc2ccc(F)cc2)s1,1.48,11.2,38.6,10.4,1,0.6
c1ccc(NC2=Nc3ccccc3CS2)cc1,3.64*,4.4,112.6,5.8,0.9,10.5
Cc1nn(-c2ccccc2)c(C)c1/C=N/Nc1nc2ccccc2[nH]1,2.88,43.3,153.7*,29.1,0.2,79.9*
CN1CCCC(C)(C(=O)Nc2ccc(-n3cccc3)cc2)C1 (stereo not given),x,6.4,x,x,x,x
SMILES,NF-kB expr up,C8 TRAIL sens,APP 5'UTR act,PPC-1+TRAIL kill,FLuc stim CS,FLuc inhib CS
N/C(=N\OC(=O)c1ccccc1)c1ccncc1,1.14,1.6,38.4,23.8,0.3,65.9*
O=[N+]([O-])c1ccc(CN2CC(N3CCC(Cc4ccccc4)CC3)CS2(=O)=O)cc1 (stereo not given),x,1.1,x,x,x,x
CCOC(=O)N1CCC(Nc2c(-c3ccc(C)c(C)c3)c(=O)c2=O)CC1,1.22,58.0*,3.6,-1.6,1.1,-8.5
Cc1nc(CSc2nnc(C)s2)cs1,1.06,2.7,2.0,87.3*,1.1,-8.7
COc1cccc(NC(=O)c2oc3ccccc3c2NC(=O)c2ccc3c(c2)OCO3)c1,0.57,31.1,36.0,32.4,0.6,40.3
O=C1c2ccccc2S(=O)(=O)N1CC1CC(c2ccccc2Cl)=NO1 (stereo not given),4.91*,19.5,47.0,14.8,0.6,44.7
O=C(Nc1ccccc1)Nc1ccc(C(=O)N2CCCC2)cc1,3.14,68.6*,185.9*,40.7,0.1,87.3*
